For series [1] the following is noted: chymotrypsin-based two-step assay; cited from earlier work.
Series [2] has as its system ^15N-OsIAA11^72−125 (W104-P105 peptide bond). In words: Nzz-exchange: catalyzed cis-trans exchange of W104-P105. In kind it is biochemical, rice. The method, boiled down: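 15N-labeled OsIAA11 72–125 substrate (800μM) with 16μM enzyme (LRT2 mutant or homolog) in NMR buffer (50mM KCl, 20mM KPO4, 3mM TCEP, 5mM NaN3, 0.1% protease inhibitor cocktail, pH=6.67). Protein concentrations were set by A280 using theoretical extinction coefficients. Nzz-exchange spectra were processed to give the observed cis-trans exchange rate (kexobs) of the W104-P105 bond with uncertainties.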

Regarding hCypA W121A: hCypA W121A mutant, in series [1], the “Catalytic activity on W-P substrate” value is “negligible catalytic activity”.
“hCypA: human cyclophilin A [reference compound]”: in series [2] (16μM enzyme, 800μM OsIAA11^72–125), the “Nzz exchange crosspeaks / activity” value is “clear exchange crosspeaks”. The Nzz-measured kexobs in series [2] (1H-15N Nzz exchange, 16μM enzyme, 800μM OsIAA11^72–125, NMR buffer pH=6.67) worked out at 0.69 ± 0.04 s⁻¹. For the same substance, the “Activity relative to WT LRT2 on OsIAA11” value in series [2] (Nzz, % of WT LRT2 activity) turned out to be 110%.

The values above are taken from publication PMC7141409 (Journal of biomolecular NMR, 2019).
